From ChEMBL document CHEMBL1156947, “Halogenated analogs of 1'-acetoxychavicol acetate, Rev-export inhibitor from Alpinia galanga, designed from mechanism of action” (Bioorg Med Chem Lett, 2010)
pIC50: −log10 of the molar value. Values after ≈ are worked out from the molar mass of the structure shown.

Key:
[1] = Stability assessed as compound remaining up to 180 mins in presence of in fetal bovine serum; assay type: ADME; conditions: cattle, 3 h
In short: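 Sample (0.2 mM ethanol stock) added to RPMI1640 containing 10% FBS, held at 37 °C for 0, 30, 60 or 180 min. Mixture extracted with EtOAc, residue taken up in acetonitrile. Remaining compound measured by reversed-phase HPLC (C18, acetonitrile–water gradient, UV 220 nm), in triplicate.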

[2] = test system: Human immunodeficiency virus 1; assay: Inhibition of HIV1 Rev nuclear export in Saccharomyces pombe expressing GST-NLS-GFP-RevNES fused protein assessed as cellular distribution after 3 hrs by fluorescence microscopy
In short: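 Fission yeast colony grown 24 h at 37 °C in thiamine-free MM medium to induce the GST-NLS-GFP-RevNES fusion. Cells then exposed to samples in medium with 1% DMSO for 3 h at 37 °C. Fusion-protein distribution checked by fluorescence microscopy to give MIC values.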

[3] = Inhibition of HIV1 HA-tagged Rev nuclear export expressed in human HeLa cells assessed as cellular localization after 12 hrs by FITC-labelled indirect fluorescence microscopy; assay type: cell-based; conditions: Human immunodeficiency virus 1, HeLa
In short: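 HeLa cells (1.0 × 10^5) grown on coverslips in DMEM with 10% FBS, 37 °C, 5% CO2, 24 h. Co-transfected 16 h with plasmids for HA-tagged Rev and Gag (pCRRE/ΔRev). Samples added in medium with 1% DMSO, 12 h at 37 °C. Cells fixed in 4% formaldehyde, methanol-treated, blocked with 10% FBS, then anti-HA and FITC anti-mouse IgG. Rev localization scored by fluorescence microscopy and image analysis.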

| Stability [1] | MIC [2] [µM] | pIC50 [3] | SMILES |
| --- | --- | --- | --- |
| Stable | > 50 | – | C=C[C@H](OC(=O)OC(C)(C)C)c1ccc(OC(=O)OC(C)(C)C)cc1 |
| – | 26 (≈ 7.24 µg/mL) | – | C=C[C@H](OC(=O)OCCC)c1ccc(OC(C)=O)cc1 |
| – | 1.7 (≈ 0.532 µg/mL) | 6.31 | C=C[C@H](OC(C)=O)c1ccc(OC(C)=O)c(Br)c1 |
| Stable | > 50 | – | C=C[C@H](OC(=O)NC(C)C)c1ccc(OC(=O)NC(C)C)cc1 |
| – | 2.2 (≈ 0.591 µg/mL) | 6.21 | C=C[C@H](OC(C)=O)c1ccc(OC(C)=O)c(Cl)c1 |
| Stable | 25 (≈ 7.36 µg/mL) | – | C=C[C@H](OC(=O)OCC)c1ccc(OC(=O)OCC)cc1 |
| Stable | > 50 | – | C=C[C@H](OC(=O)NCCC)c1ccc(OC(=O)NCCC)cc1 |
| – | 19 (≈ 4.98 µg/mL) | – | C=C[C@H](OC(=O)CCC)c1ccc(OC(C)=O)cc1 |
| Stable | > 50 | – | C=C[C@H](OC(=O)OC(C)C)c1ccc(OC(=O)OC(C)C)cc1 |
| Stable | 10 (≈ 3.22 µg/mL) | – | C=C[C@H](OC(=O)OCCC)c1ccc(OC(=O)OCCC)cc1 |
| – | 1.7 (≈ 0.429 µg/mL) | 6.32 | C=C[C@H](OC(C)=O)c1ccc(OC(C)=O)c(F)c1 |
| – | 1.4 (≈ 0.378 µg/mL) | 6.89 | C=C[C@H](OC(C)=O)c1ccc(OC(C)=O)c(F)c1F |
| Stable | > 50 | – | C=C[C@H](OC(=O)NCC)c1ccc(OC(=O)NCC)cc1 |
| Stable | 25 (≈ 6.66 µg/mL) | – | C=C[C@H](OC(=O)OC)c1ccc(OC(=O)OC)cc1 |
| Stable | > 50 | – | C=C[C@H](OC(=O)NC(C)(C)C)c1ccc(OC(=O)NC(C)(C)C)cc1 |
| – | 19 (≈ 4.98 µg/mL) | – | C=C[C@H](OC(=O)C(C)C)c1ccc(OC(C)=O)cc1 |
| – | > 50 | – | C=C[C@H](OC(=O)OC(C)C)c1ccc(OC(C)=O)cc1 |

| SMILES | Stability [1] | MIC [2] [µM] | pIC50 [3] |
| --- | --- | --- | --- |
| C=C[C@H](OC(=O)NC)c1ccc(OC(=O)NC)cc1 | Stable | > 50 | – |
| C=C[C@H](OC(C)=O)c1ccc(OC(C)=O)cc1 [1'-ACETOXYCHAVICOL ACETATE] | – | 4.3 | 6.01 |
